According to ChEMBL document CHEMBL3856275, “Discovery of Second Generation Reversible Covalent DPP1 Inhibitors Leading to an Oxazepane Amidoacetonitrile Based Clinical Candidate (AZD7986)” (J Med Chem, 2016):
≈ marks a conversion by molar mass, not a printed value.

What was measured:
[1] = Intrinsic clearance in rat hepatocytes assessed per 10^6 cells at 1 uM after 10 to 90 mins by LC-MS/MS method; format: ADME, cell-based, Hepatocyte
[2] = Propionaldehyde reactivity assessed as half life of the compound at pH 7.4 by LC-UV method; format: physicochemical
physchem [3] = conditions: pH 7.4
[4] = Apparent permeability across apical to basolateral side in human Caco2 cells at 10 uM after 1 hr by LC-MS method; conditions: Caco-2
[5] = Efflux ratio of apparent permeability across basolateral to apical over apical to basolateral side in human Caco2 cells at 10 uM after 1 hr by LC-MS method; conditions: Caco-2
[6] = Protein binding in human plasma at 10 uM after 6 hrs by LC-MS/MS method; format: ADME, cell-free; conditions: read-out: PPB (converted)
[7] = Intrinsic clearance in human liver microsomes at 1 uM after 5 to 40 mins by LC-MS/MS method; format: ADME; conditions: read-out: CLH
[8] = target: Voltage-gated inwardly rectifying potassium channel KCNH2 (Homo sapiens, UniProt Q12809)
physchem [9] = conditions: octanol/water, pH 7.4
Dipeptidyl peptidase 1 [10] = target: T1, Dipeptidyl peptidase 1 (Homo sapiens, UniProt P53634); experiment: Inhibition of DPP1 in human U937 cells using Gly-Phe-AFC as substrate preincubated for 60 mins followed by substrate addition by fluorescence assay; format: cell-based, U-937
Dipeptidyl peptidase 1 [11] = target: T1, Dipeptidyl peptidase 1; experiment: Inhibition of human recombinant DPP1 using Gly-Arg-AMC as substrate preincubated for 30 mins followed by substrate addition by fluorometric assay
Outline: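 Isolated human recombinant DPP1 was run in a fluorometric assay in piperazine-based buffer. Compound was pre-incubated with enzyme for 30 min at rt, then Gly-Arg-AMC dipeptide substrate was added. Data were curve-fitted to give pIC50, as the mean of at least two experiments.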

[12] = Protein binding in rat plasma at 10 uM after 6 hrs by LC-MS/MS method; format: ADME, cell-free; conditions: read-out: PPB (converted)
[13] = Apparent permeability across basolateral to apical side in human Caco2 cells at 10 uM after 1 hr by LC-MS method; conditions: Caco-2
[14] = Half life in Sprague-Dawley rat at 1 mg/kg, iv or 3 mg/kg, po; format: ADME, organism-based; conditions: in vivo
[15] = Volume of distribution at steady state in Sprague-Dawley rat at 1 mg/kg, iv or 3 mg/kg, po; format: ADME, organism-based; conditions: in vivo, read-out: Vdss
[16] = Oral bioavailability in Sprague-Dawley rat at 3 mg/kg; format: ADME, organism-based; conditions: in vivo
[17] = Clearance in Sprague-Dawley rat at 1 mg/kg, iv or 3 mg/kg, po; format: ADME, organism-based; conditions: in vivo
[18] = Intrinsic clearance in human hepatocytes assessed per 10^6 cells at 1 uM after 10 to 90 mins by LC-MS/MS method; format: ADME, cell-based, Hepatocyte
[19] = Intrinsic clearance in dog hepatocytes assessed per 10^6 cells at 1 uM after 10 to 90 mins by LC-MS/MS method; format: ADME, cell-based, Canis lupus familiaris, Hepatocyte
[20] = Protein binding in dog plasma at 10 uM after 6 hrs by LC-MS/MS method; format: ADME, cell-free, Canis lupus familiaris; conditions: read-out: PPB (converted)
[21] = Clearance in Beagle dog at 1 mg/kg, iv and 2 mg/kg, po; format: ADME, organism-based, Canis lupus familiaris; conditions: in vivo
[22] = Clearance in Han Wistar rat at 1 mg/kg, iv and 3 mg/kg, po; format: ADME, organism-based; conditions: in vivo
Outline: (§1)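 Han Wistar rat PK with 1 mg/kg iv and 3 mg/kg po doses, both in pH3 buffer. Clearance is given in ml/min/kg, Vss in L/kg and t1/2 in h.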

[23] = Oral bioavailability in Han Wistar rat at 3 mg/kg; format: ADME, organism-based; conditions: in vivo; outline: as §1
[24] = Half life in Beagle dog at 1 mg/kg, iv and 2 mg/kg, po; format: ADME, organism-based, Canis lupus familiaris; conditions: in vivo
[25] = Volume of distribution at steady state in Han Wistar rat at 1 mg/kg, iv and 3 mg/kg, po; format: ADME, organism-based; conditions: in vivo, read-out: Vdss; outline: as §1
[26] = Half life in Han Wistar rat at 1 mg/kg, iv and 3 mg/kg, po; format: ADME, organism-based; conditions: in vivo; outline: as §1
[27] = Oral bioavailability in Beagle dog at 2 mg/kg; format: ADME, organism-based, Canis lupus familiaris; conditions: in vivo
[28] = Volume of distribution at steady state in Beagle dog at 1 mg/kg, iv and 2 mg/kg, po; format: ADME, organism-based, Canis lupus familiaris; conditions: in vivo, read-out: Vdss

T1 sequence (P53634 25-134 limits assumed): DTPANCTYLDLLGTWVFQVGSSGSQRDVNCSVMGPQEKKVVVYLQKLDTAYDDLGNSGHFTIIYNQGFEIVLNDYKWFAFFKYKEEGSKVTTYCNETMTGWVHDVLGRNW
T1 sequence (P53634 231-394 limits assumed): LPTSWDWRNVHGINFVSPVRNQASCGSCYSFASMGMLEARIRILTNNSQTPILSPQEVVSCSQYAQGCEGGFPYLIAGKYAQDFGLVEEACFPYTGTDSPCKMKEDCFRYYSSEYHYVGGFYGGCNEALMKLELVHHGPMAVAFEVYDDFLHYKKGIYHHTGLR
T1 sequence (P53634 395-463 limits assumed): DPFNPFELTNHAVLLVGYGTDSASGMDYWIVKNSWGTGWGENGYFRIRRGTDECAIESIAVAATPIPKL
Chain of Voltage-gated inwardly rectifying potassium channel KCNH2 (Q12809 whole entry): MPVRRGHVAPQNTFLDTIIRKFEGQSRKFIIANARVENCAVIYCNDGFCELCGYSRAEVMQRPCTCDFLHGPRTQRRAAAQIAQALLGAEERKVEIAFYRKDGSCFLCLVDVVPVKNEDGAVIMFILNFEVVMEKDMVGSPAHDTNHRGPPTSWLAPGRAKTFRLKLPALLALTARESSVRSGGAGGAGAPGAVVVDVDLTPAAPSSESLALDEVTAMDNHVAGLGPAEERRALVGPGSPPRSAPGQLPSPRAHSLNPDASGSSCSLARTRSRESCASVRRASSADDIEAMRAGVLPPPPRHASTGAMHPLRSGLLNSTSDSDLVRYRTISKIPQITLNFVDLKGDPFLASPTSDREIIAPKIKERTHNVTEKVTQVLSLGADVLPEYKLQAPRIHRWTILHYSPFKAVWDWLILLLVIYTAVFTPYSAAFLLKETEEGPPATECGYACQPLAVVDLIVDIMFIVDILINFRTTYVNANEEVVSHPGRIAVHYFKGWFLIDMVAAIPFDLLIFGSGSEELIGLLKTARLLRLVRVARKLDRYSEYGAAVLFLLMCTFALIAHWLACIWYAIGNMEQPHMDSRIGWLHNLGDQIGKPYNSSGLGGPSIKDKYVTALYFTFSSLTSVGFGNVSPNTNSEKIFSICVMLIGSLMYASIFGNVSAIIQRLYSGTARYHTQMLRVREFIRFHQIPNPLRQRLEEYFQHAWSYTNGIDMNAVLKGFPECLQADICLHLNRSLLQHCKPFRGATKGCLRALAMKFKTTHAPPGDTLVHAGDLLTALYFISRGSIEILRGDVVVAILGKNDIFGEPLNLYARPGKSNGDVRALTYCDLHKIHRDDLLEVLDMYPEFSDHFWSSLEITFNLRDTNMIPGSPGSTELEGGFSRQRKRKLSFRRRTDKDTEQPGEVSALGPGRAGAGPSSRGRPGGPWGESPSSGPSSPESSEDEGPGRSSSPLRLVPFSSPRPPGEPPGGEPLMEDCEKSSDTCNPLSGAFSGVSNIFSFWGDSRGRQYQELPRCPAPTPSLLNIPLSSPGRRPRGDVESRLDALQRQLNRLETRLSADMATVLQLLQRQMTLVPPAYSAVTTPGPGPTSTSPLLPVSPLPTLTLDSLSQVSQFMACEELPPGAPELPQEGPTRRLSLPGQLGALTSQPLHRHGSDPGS

SMILES | CLH [1] [µL/min/10^6 cells] | half-life [2] [h] | solubility kinetic at 2 h (physchem [3]; buffer) [µM] | Papp A→B at 1 h, 10 µM [4] [×10⁻⁶ cm/s] | efflux ratio at 1 h, 10 µM [5] | fraction unbound at 6 h, 10 µM [6] | microsomal CLint at 1 µM [7] [µL/min/mg] | IC50 [8] [nM] | logD at 10 µM (physchem [9]) | IC50 (Dipeptidyl peptidase 1 [10]) [nM] | IC50 (Dipeptidyl peptidase 1 [11]) [nM] | fraction unbound at 6 h, 10 µM [12] | Papp B→A at 1 h, 10 µM [13] [×10⁻⁶ cm/s] | half-life [14] [h] | Vd [15] [L/kg] | bioavailability [16] [%] | clearance [17] [mL/min/kg] | intrinsic clearance (CLint) [18] [µL/min/10^6 cells] | CLH [19] [µL/min/10^6 cells] | fraction unbound at 6 h, 10 µM [20] | other results
N#Cc1ccc(-c2ccc(C[C@@H](C#N)NC(=O)[C@@H]3CCCCC[C@@H]3N)cc2)cc1 | < 3.5 | > 50 | 175 (≈ 67.6 µg/mL) | 11 | 2 | 0.03 | 13 | 3600 | 2 | 31.6 | 39.8 | 0.08 | 23 | – | – | – | – | – | – | – | –
Cc1cc(-c2ccc(C[C@@H](C#N)NC(=O)[C@@H]3CNCCCO3)cc2)cc2c1oc(=O)n2C | < 3.5 | > 50 | – | 13 | 5.9 | 0.08 | < 14 | > 33000 | 1.5 | 7.94 | 10 | 0.03 | 76 | 8 | 0.5 | 24 | 1 | < 3.5 | < 3.5 | 0.13 | solubility kinetic at 2 h (physchem [3]; phosphate buffered saline): 175 µM (≈ 76 µg/mL)
N#Cc1ccc(-c2ccc(C[C@@H](C#N)NC(=O)[C@@H]3CCCC[C@@H]3N)cc2)cc1 | < 3.5 | > 50 | 175 (≈ 65.2 µg/mL) | 11 | – | 0.07 | 9.3 | – | 1.6 | 39.8 | 39.8 | 0.12 | 36 | – | – | – | – | – | – | – | –
N#Cc1ccc(-c2ccc(C[C@@H](C#N)NC(=O)[C@@H]3CNCCCO3)cc2)cc1 | < 3.5 | > 50 | – | 19 | 2.4 | 0.09 | 9.5 | 17000 | 1.1 | 31.6 | 39.8 | 0.24 | 45 | – | – | – | – | < 3.5 | < 4 | 0.25 | solubility kinetic at 2 h (physchem [3]; phosphate buffered saline): 170 µM (≈ 63.7 µg/mL); clearance [21]: 4.1 mL/min/kg; clearance [22]: 3.8 mL/min/kg; bioavailability [23]: 25%; half-life [24]: 10.7 h; Vd [25]: 2 L/kg; half-life [26]: 6.2 h; bioavailability [27]: 71%; Vd [28]: 3.9 L/kg
CCn1c(=O)oc2ccc(-c3ccc(C[C@@H](C#N)NC(=O)[C@@H]4CNCCCO4)cc3)cc21 | < 3.5 | > 50 | – | – | – | 0.06 | < 14 | – | – | – | – | 0.08 | – | 8 | 2 | 36 | 4 | < 3.5 | < 3.5 | 0.14 | clearance [21]: 6 mL/min/kg; half-life [24]: 16 h; bioavailability [27]: 85%; Vd [28]: 9 L/kg
Cn1c(=O)sc2ccc(-c3ccc(C[C@@H](C#N)NC(=O)[C@@H]4CNCCCO4)cc3)cc21 | < 3.5 | > 50 | 170 (≈ 74.2 µg/mL) | 11 | 4.7 | 0.07 | < 15 | 23000 | 1.5 | 3.16 | 2.51 | 0.05 | 51 | 8 | 2 | 26 | 3 | < 3.5 | < 3.5 | – | –
N#C[C@H](Cc1ccc(-c2ccc3oc(=O)n(CC(F)F)c3c2)cc1)NC(=O)[C@@H]1CNCCCO1 | < 3.5 | > 50 | 190 (≈ 89.4 µg/mL) | 8 | – | 0.07 | < 14 | – | 1 | 6.31 | 6.31 | 0.06 | 80 | 7 | 2 | 29 | 4 | 5 | – | 0.15 | –
